Measured values reported in ChEMBL document CHEMBL1123103, “Pyrimidinones. 1. 2-Amino-5-halo-6-aryl-4(3H)-pyrimidinones. Interferon-inducing antiviral agents” (1985).
Active and inactive are the calls of the source. The rule behind the calls is not given here.

Assays:
[1] = system: Vesicular stomatitis virus; test: Evaluation for serum interferon response from a single 800 mg/kg intraperitoneal administration in vesicular stomatitis virus on […] cells.; type: functional
In short: (§1)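 Mice got a single ip 800 mg/kg dose. Blood was drawn 3, 6, 8 and 12 h later from five mice per group and pooled. Interferon titer was measured by plaque reduction with vesicular stomatitis virus on L929 cells. Titer is the reciprocal serum dilution cutting plaques by 50% versus untreated cultures. Peak response within 24 h was banded: ≥2000, ~500-1000, ~50-500, ~10-50 U/mL.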

Semliki Forest virus [2] = test: Antiviral activity against Forest virus (SFV); type: functional
In short: (§2)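 ICR or CD-1 mice of both sexes got one drug dose by the route in the line (ip, po or sc). The drug was a suspension in 0.9% NaCl or in a CMC/polysorbate 80/benzyl alcohol/NaCl vehicle. […] Deaths were recorded daily for 6 days, 24 mice/group. ED50 is the minimal dose protecting 50% of mice, by probit analysis.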

Semliki Forest virus [3] = test: Effective dose administered perorally againist Forest virus infected mice; type: functional; settings: po; in short: as §2
Semliki Forest virus [4] = test: Effective dose administered subcutaneously againist Forest virus infected mice; type: functional; settings: sc; in short: as §2
Mus musculus [5] = test: Protection index after intraperitoneal administration (25 mg/kg/day) against herpes simplex virus type-1 (HSV-1) infected mice [protection index=(control mortality-treated mortality)/control mortality]; type: functional
In short: (§3)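 ICR or CD-1 mice got drug ip in saline as the total daily dose (mg/kg/day). It was split into doses at -40, -28, -20, -3 and +3 h relative to ip inoculation with 5.6×10^4 pfu HSV-1. Mice were followed for 22 days, 15/group. Protection index = (control mortality − treated mortality)/control mortality; >0.25 counted active. Only the lowest protective dose is recorded.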

Mus musculus [6] = test: The compound was evaluated for the serum interferon response from a single 800 mg/kg intraperitoneal administration in vesicular stomatitis virus on […] cells; range 50-500; type: functional; in short: as §1
Human alphaherpesvirus 1 = test: Intraperitoneal administration against herpes simplex virus type-1 (HSV-1) infected mice; type: functional; in short: as §3
Mus musculus [7] = test: The compound was evaluated for the serum interferon response from a single 800 mg/kg intraperitoneal administration in vesicular stomatitis virus on […] cells; range 500-1000 units/mL; type: functional; in short: as §1
Mus musculus [8] = test: Evaluation for serum interferon response from a single 800 mg/kg intraperitoneal administration in vesicular stomatitis virus on […] cells; Range 10-50 units/mL; type: functional; in short: as §1
Mus musculus [9] = test: Protection index after intraperitoneal administration (50 mg/kg/day) against herpes simplex virus type-1 (HSV-1) infected mice [protection index=(control mortality-treated mortality)/control mortality]; type: functional; in short: as §3
Semliki Forest virus [10] = test: Effective dose administered intraperitoneally againist Forest virus infected mice; type: functional, organism-based
In short: (§4)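 Drug was suspended in 0.9% NaCl or in a carboxymethylcellulose/polysorbate 80/benzyl alcohol/NaCl vehicle. Deaths were recorded daily for 6 days, with 24 mice per group. The ED50 is the minimal dose protecting 50% of mice, calculated by probit analysis.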

Semliki Forest virus [11] = test: Effective dose administered perorally against Forest virus infected mice; type: functional, organism-based; in short: as §4
Semliki Forest virus [12] = test: Effective dose administered subcutaneously against Forest virus infected mice; type: functional, organism-based; in short: as §4
Mus musculus [13] = test: The compound was evaluated for the serum interferon response from a single 800 mg/kg intraperitoneal administration in vesicular stomatitis virus on […] cells; Range 500-1000 units/mL; type: functional; in short: as §1
Mus musculus [14] = test: The compound was evaluated for the serum interferon response from a single 800 mg/kg intraperitoneal administration in vesicular stomatitis virus on […] cells; Range 50-500 units/mL; type: functional; in short: as §1

Structure (SMILES) | ED50 (Semliki Forest virus [2]) [mg/kg] | ED50 (Semliki Forest virus [3]) [mg/kg] | ED50 (Semliki Forest virus [4]) [mg/kg] | Protection index (Human alphaherpesvirus 1) | other results
Nc1nc(O)c(Br)c(-c2cccc(F)c2)n1 | 70 | 175 | 155 |  | IFN [1]: >=2000 ml; Protection index (Mus musculus [5]): 0.64
Nc1nc(O)c(Br)c(-c2cccc(Br)c2)n1 | 110 | > 400 | > 400 | 0.47 | IFN (Mus musculus [6]): 500 mL
Cc1ccccc1-c1nc(N)nc(O)c1Cl | 130 | > 400 | 350 | 0.13 | IFN (Mus musculus [7]): 500 units/mL
CCCOc1cccc(-c2nc(N)nc(O)c2Cl)c1 | 40 | > 400 |  | 0.13 | IFN (Mus musculus [8]): 10 units/mL
Nc1nc(O)c(Cl)c(-c2ccccc2F)n1 | 105 | 105 | 115 |  | IFN [1]: >=2000 ml; Protection index (Mus musculus [9]): 0.69
Nc1nc(O)c(I)c(-c2ccccc2F)n1 | 105 | > 400 | > 400 |  | IFN (Mus musculus [7]): 500 units/mL; Protection index (Mus musculus [9]): 0.67
CCCOc1cccc(-c2nc(N)nc(O)c2I)c1 | 100 |  |  | 0 | IFN (Mus musculus [8]): 10 units/mL
Nc1nc(O)c(Br)c(-c2ccc(Cl)cc2)n1 | 100 | > 400 | > 400 |  | IFN (Mus musculus [8]): 10 units/mL
CC(C)(C)c1ccc(-c2nc(N)nc(O)c2Br)cc1 |  |  |  |  | ED50 (Semliki Forest virus [10]): inactive; ED50 (Semliki Forest virus [11]): inactive; ED50 (Semliki Forest virus [12]): inactive
Nc1nc(O)c(I)c(-c2cnccn2)n1 | 275 | > 400 | > 400 |  | IFN (Mus musculus [7]): 500 units/mL
Nc1nc(O)c(I)c(-c2cccc(Cl)c2)n1 | 35 | > 400 | 250 | 0.65 | IFN (Mus musculus [13]): 500 units/mL
COc1ccc(-c2nc(N)nc(O)c2I)cc1 | > 400 |  |  |  | ED50 (Semliki Forest virus [11]): inactive; ED50 (Semliki Forest virus [12]): inactive
Nc1nc(O)c(Br)c(-c2cccc3ccccc23)n1 | 40 | > 400 | > 400 | 0 | IFN (Mus musculus [8]): 10 units/mL
Cc1ccc(-c2nc(N)nc(O)c2I)cc1 | 115 | > 400 | > 400 |  | IFN (Mus musculus [8]): 10 units/mL
Nc1nc(O)c(Cl)c(-c2cccc(F)c2F)n1 | 70 | 200 |  | 0.93 | IFN (Mus musculus [13]): 500 units/mL
COc1ccc(-c2nc(N)nc(O)c2Br)cc1 | > 400 |  |  |  | ED50 (Semliki Forest virus [11]): inactive; ED50 (Semliki Forest virus [12]): inactive
CC(C)(C)c1ccc(-c2nc(N)nc(O)c2I)cc1 |  |  |  |  | ED50 (Semliki Forest virus [10]): inactive; ED50 (Semliki Forest virus [11]): inactive; ED50 (Semliki Forest virus [12]): inactive
Nc1nc(O)c(Cl)c(-c2cc(F)ccc2F)n1 | 165 | > 400 |  |  | IFN (Mus musculus [13]): 500 units/mL
Nc1nc(O)c(I)c(-c2ccc(Cl)cc2)n1 | 110 | > 400 | > 400 | 0.27 | IFN (Mus musculus [8]): 10 units/mL
Nc1nc(O)c(Br)c(-c2ccncc2)n1 | > 400 |  |  | 0 | ED50 (Semliki Forest virus [11]): inactive; ED50 (Semliki Forest virus [12]): inactive
Nc1nc(O)c(I)c(-c2c(F)cc(F)cc2F)n1 |  |  |  | 0 | ED50 (Semliki Forest virus [10]): inactive
Nc1nc(O)c(Br)c(-c2ccc3ccccc3c2)n1 | > 400 |  |  |  | ED50 (Semliki Forest virus [11]): inactive; ED50 (Semliki Forest virus [12]): inactive
CC(C)(C)c1ccc(-c2nc(N)nc(O)c2Cl)cc1 |  |  |  |  | ED50 (Semliki Forest virus [10]): inactive; ED50 (Semliki Forest virus [11]): inactive; ED50 (Semliki Forest virus [12]): inactive
Nc1nc(O)c(Br)c(-c2cccc(C(F)(F)F)c2)n1 | 200 | > 400 | > 400 | 0.53 | IFN (Mus musculus [14]): 50 mL
